Experimental data from ChEMBL document CHEMBL4699669, “Discovery of a Potent Adenine-Benzyltriazolo-Pleuromutilin Conjugate with Pronounced Antibacterial Activity against MRSA” (J Med Chem, 2020).
Values after ≈ are worked out from the molar mass of the structure shown.

What was measured:
Staphylococcus aureus [1] = assay: Antibacterial activity against methicilin-resistant Staphylococcus aureus 52518 incubated for 20 to 24 hrs by microbroth dilution assay; format: functional; details: time hrs 20-24
Summary of the method: (§1)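 Broth microdilution per EUCAST in Mueller-Hinton broth. Inoculum 5.0·10^5 CFU/mL, prepared from overnight single-colony cultures at OD600 0.1 then diluted 100x. Final compound concentrations 0.015–16 µg/mL. Incubation at 37 °C for 20–24 h, protected from light. MIC is the lowest concentration with no visible growth. Each replicate uses three cultures; n = 2–3.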

Staphylococcus aureus [2] = assay: Antibacterial activity against methicilin-resistant Staphylococcus aureus USA300 FPR3757 incubated for 20 to 24 hrs by microbroth dilution assay; format: functional; details: time hrs 20-24; summary of the method: as §1
Caco-2 [3] = assay: Cytotoxicity against differentiated human Caco2 cells assessed as increase in ATP level at 100 ug/ml incubated for 3 hrs by Cell-titer Glo assay; format: cell-based; details: caco-2, 3 h, dose 100 µg/ml
Summary of the method: (§2)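 Cells rinsed of growth medium, then exposed 3 h at 37 °C, 220 rpm, light-protected, to compound in HBSS with 10 mM HEPES, pH 7.4 (final DMSO <1% at top concentrations). Plates equilibrated 10 min at rt, CellTiter-Glo 2.0 added, mixed 2 min, signal stabilized 10 min. Luminescence (ATP) normalized to HBSS-only control cells. Mean ± SD of 3 wells, one passage.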

[4] = tested on: Staphylococcus epidermidis; assay: Antibacterial activity against methicilin-resistant Staphylococcus epidermis 933010 incubated for 20 to 24 hrs by microbroth dilution assay; format: functional; details: time hrs 20-24; summary of the method: as §1
Staphylococcus aureus [5] = assay: Antibacterial activity against methicilin-resistant Staphylococcus aureus USA300 FPR3757 incubated for 20 hrs by microbroth dilution assay; format: functional
Summary of the method: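 MBC determined from a completed MIC replicate (MRSA USA300 FPR3757, Mueller-Hinton, 5.0·10^5 CFU/mL). […] MBC is the lowest concentration giving a 99.9% reduction of the starting inoculum; n = 3.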

Staphylococcus aureus [6] = assay: Antibacterial activity against methicilin-resistant Staphylococcus aureus 4828 incubated for 20 to 24 hrs by microbroth dilution assay; format: functional; details: time hrs 20-24; summary of the method: as §1
Staphylococcus aureus [7] = assay: Antibacterial activity against methicilin-resistant Staphylococcus aureus 55508 incubated for 20 to 24 hrs by microbroth dilution assay; format: functional; details: time hrs 20-24; summary of the method: as §1
Caco-2 [8] = assay: Cytotoxicity against undifferentiated human Caco2 cells assessed as ATP level at 100 ug/ml incubated for 3 hrs by Cell-titer Glo assay; format: cell-based; details: caco-2, 3 h, dose 100 µg/ml; summary of the method: as §2
Caco-2 [9] = assay: Cytotoxicity against human Caco2 cells assessed as cell viability at 100 ug/ml incubated for 3 hrs by MTT assay; format: cell-based; details: caco-2, 3 h, dose 100 µg/ml
Summary of the method: (§3)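 Undifferentiated Caco-2 cells, medium aspirated, treated 3 h at 37 °C, 220 rpm with compound in HEPES-buffered HBSS (HBSS alone as negative control, SDS as positive control). MTT then added (final 0.5 mg mL⁻¹) for 2 h more. Formazan dissolved overnight at 4 °C in 10 mM HCl/50% isobutanol/10% SDS. Mean ± SD of 3 wells, one passage.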

[10] = Cytotoxicity against human PC3 cells assessed as decrease in ATP level at 100 ug/ml incubated for 3 hrs by Cell-titer Glo assay relative to control; format: cell-based, PC-3; details: at 100 µg/mL, read-out: INH; summary of the method: as §2
HEK293 = assay: Cytotoxicity against HEK293 cells expressing OAT3 assessed as cell viability at 108 ug/ml incubated for 3 hrs by Cell-titer Glo assay; format: ADME, cell-based; details: human, hek293, 3 h, dose 108 µg/ml; summary of the method: as §2
Caco-2 [11] = assay: Cytotoxicity against undifferentiated human Caco2 cells assessed as ATP level at 108 ug/ml incubated for 3 hrs by Cell-titer Glo assay; format: cell-based; details: caco-2, 3 h, dose 108 µg/ml; summary of the method: as §2
Caco-2 [12] = assay: Cytotoxicity against differentiated human Caco2 cells assessed as increase in ATP level at 108 ug/ml incubated for 3 hrs by Cell-titer Glo assay; format: cell-based; details: caco-2, 3 h, dose 108 µg/ml; summary of the method: as §2
PC-3 = assay: Cytotoxicity against human PC3 cells assessed as cell viability at 108 ug/ml incubated for 3 hrs by Cell-titer Glo assay; format: cell-based; details: pc-3, 3 h, dose 108 µg/ml; summary of the method: as §2
[13] = Cytotoxicity against MDCK1 assessed as cell viability at 108 ug/ml incubated for 3 hrs by Cell-titer Glo assay; design: species or system Canis lupus familiaris; details: dog, mdck1, 3 h, dose 108 µg/ml; summary of the method: as §2
Caco-2 [14] = assay: Cytotoxicity against human Caco2 cells assessed as cell viability at 108 ug/ml incubated for 3 hrs by MTT assay; format: cell-based; details: caco-2, 3 h, dose 108 µg/ml; summary of the method: as §3
Caco-2 [15] = assay: Cytotoxicity against human Caco2 cells assessed as cell viability at 33 ug/ml incubated for 3 hrs by MTT assay; format: cell-based; details: caco-2, 3 h, dose 33 µg/ml; summary of the method: as §3
Caco-2 [16] = assay: Cytotoxicity against differentiated human Caco2 cells assessed as increase in ATP level at 33 ug/ml incubated for 3 hrs by Cell-titer Glo assay; format: cell-based; details: caco-2, 3 h, dose 33 µg/ml; summary of the method: as §2
Caco-2 [17] = assay: Cytotoxicity against differentiated human Caco2 cells assessed as ATP level at 33 ug/ml incubated for 3 hrs by Cell-titer Glo assay; format: cell-based; details: caco-2, 3 h, dose 33 µg/ml; summary of the method: as §2

C=C[C@]1(C)C[C@@H](OC(=O)CSC(C)(C)CNC(=O)[C@H](N)C(C)C)[C@]2(C)[C@H](C)CC[C@]3(CCC(=O)[C@H]32)[C@@H](C)[C@@H]1O [VALNEMULIN]
MIC (Staphylococcus aureus [1]): 0.06 µg/mL (≈ 0.106 µM) | MIC (Staphylococcus aureus [2]): 0.06 µg/mL (≈ 0.106 µM) | Activity (Caco-2 [3]): Toxic | MIC [4]: 0.25 µg/mL (≈ 0.443 µM) | MBC (Staphylococcus aureus [5]): 0.12 µg/mL (≈ 0.212 µM) | MIC (Staphylococcus aureus [6]): 0.06 µg/mL (≈ 0.106 µM) | MIC (Staphylococcus aureus [7]): 0.12 µg/mL (≈ 0.212 µM) | Activity (Caco-2 [8]): Non-Toxic | Activity (Caco-2 [9]): Non-Toxic | cytotoxicity at 3 h, 100 ug/ml [10]: 22%

C=C[C@]1(C)C[C@@H](OC(=O)Cn2cc(-c3ccc(Cn4cnc5c(N)ncnc54)cc3)nn2)[C@]2(C)[C@H](C)CC[C@]3(CCC(=O)[C@H]32)[C@@H](C)[C@@H]1O
MIC (Staphylococcus aureus [1]): 0.03 µg/mL (≈ 0.046 µM) | MIC (Staphylococcus aureus [2]): 0.03 µg/mL (≈ 0.046 µM) | Activity (HEK293): Non-Toxic | MIC [4]: 0.25 µg/mL (≈ 0.383 µM) | MBC (Staphylococcus aureus [5]): 0.12 µg/mL (≈ 0.184 µM) | Activity (Caco-2 [11]): Non-Toxic | Activity (Caco-2 [12]): Toxic | Activity (PC-3): Non-Toxic | MIC (Staphylococcus aureus [6]): 0.06 µg/mL (≈ 0.0919 µM) | MIC (Staphylococcus aureus [7]): 0.06 µg/mL (≈ 0.0919 µM) | Activity [13]: Non-Toxic | Activity (Caco-2 [14]): Non-Toxic

C=C[C@]1(C)C[C@@H](OC(=O)CS[C@@H]2C[C@H]3CC[C@@H](C2)N3C)[C@]2(C)[C@H](C)CC[C@]3(CCC(=O)[C@H]32)[C@@H](C)[C@@H]1O [RETAPAMULIN]
MIC (Staphylococcus aureus [1]): 0.12 µg/mL (≈ 0.232 µM) | MIC (Staphylococcus aureus [2]): 0.25 µg/mL (≈ 0.483 µM) | MIC [4]: 0.5 µg/mL (≈ 0.966 µM) | MBC (Staphylococcus aureus [5]): > 2 µg/mL | Activity (Caco-2 [15]): Non-Toxic | MIC (Staphylococcus aureus [6]): 0.25 µg/mL (≈ 0.483 µM) | MIC (Staphylococcus aureus [7]): 0.25 µg/mL (≈ 0.483 µM) | Activity (Caco-2 [16]): Toxic | Activity (Caco-2 [17]): Non-Toxic

C=C[C@]1(C)C[C@@H](OC(=O)Cn2cc(-c3ccc(CN4C(=O)c5ccccc5C4=O)cc3)nn2)[C@]2(C)[C@H](C)CC[C@]3(CCC(=O)[C@H]32)[C@@H](C)[C@@H]1O
MIC (Staphylococcus aureus [2]): 0.25 µg/mL (≈ 0.376 µM)

C=C[C@]1(C)C[C@@H](OC(=O)Cn2cc(-c3ccccc3Cc3ccc(OC)cc3)nn2)[C@]2(C)[C@H](C)CC[C@]3(CCC(=O)[C@H]32)[C@@H](C)[C@@H]1O
MIC (Staphylococcus aureus [2]): 2 µg/mL (≈ 3.2 µM)

C=C[C@]1(C)C[C@@H](OC(=O)Cn2cc(-c3cccc(Cc4cccc(CO)c4)c3)nn2)[C@]2(C)[C@H](C)CC[C@]3(CCC(=O)[C@H]32)[C@@H](C)[C@@H]1O
MIC (Staphylococcus aureus [2]): 1 µg/mL (≈ 1.6 µM)

C=C[C@]1(C)C[C@@H](OC(=O)Cn2cc(-c3cccc(Cn4cnc5c(N(CC)CC)nc(N)nc54)c3)nn2)[C@]2(C)[C@H](C)CC[C@]3(CCC(=O)[C@H]32)[C@@H](C)[C@@H]1O
MIC (Staphylococcus aureus [2]): 0.5 µg/mL (≈ 0.691 µM)

C=C[C@]1(C)C[C@@H](OC(=O)Cn2cc(-c3cccc(CN4CCN(C)CC4)c3)nn2)[C@]2(C)[C@H](C)CC[C@]3(CCC(=O)[C@H]32)[C@@H](C)[C@@H]1O
MIC (Staphylococcus aureus [2]): 2 µg/mL (≈ 3.24 µM)

C=C[C@]1(C)C[C@@H](OC(=O)Cn2cc(-c3cccc(Cn4cc(C)c(=O)[nH]c4=O)c3)nn2)[C@]2(C)[C@H](C)CC[C@]3(CCC(=O)[C@H]32)[C@@H](C)[C@@H]1O
MIC (Staphylococcus aureus [2]): 1 µg/mL (≈ 1.55 µM)

C=C[C@]1(C)C[C@@H](OC(=O)Cn2cc(-c3cccc(Cn4cnc5c(N(CC)CC)ncnc54)c3)nn2)[C@]2(C)[C@H](C)CC[C@]3(CCC(=O)[C@H]32)[C@@H](C)[C@@H]1O
MIC (Staphylococcus aureus [2]): 1 µg/mL (≈ 1.41 µM)

C=C[C@]1(C)C[C@@H](OC(=O)Cn2cc(-c3ccc(Cn4cnc5c(NCCN)ncnc54)cc3)nn2)[C@]2(C)[C@H](C)CC[C@]3(CCC(=O)[C@H]32)[C@@H](C)[C@@H]1O
MIC (Staphylococcus aureus [2]): 0.5 µg/mL (≈ 0.719 µM)

C=C[C@]1(C)C[C@@H](OC(=O)Cn2cc(-c3ccccc3Cn3cnc4c(N(CC)CC)ncnc43)nn2)[C@]2(C)[C@H](C)CC[C@]3(CCC(=O)[C@H]32)[C@@H](C)[C@@H]1O
MIC (Staphylococcus aureus [2]): 1 µg/mL (≈ 1.41 µM)

C=C[C@]1(C)C[C@@H](OC(=O)Cn2cc(-c3ccc(CN)cc3)nn2)[C@]2(C)[C@H](C)CC[C@]3(CCC(=O)[C@H]32)[C@@H](C)[C@@H]1O
MIC (Staphylococcus aureus [2]): 2 µg/mL (≈ 3.74 µM)

C=C[C@]1(C)C[C@@H](OC(=O)Cn2cc(-c3cccc(CN(CC)CC)c3)nn2)[C@]2(C)[C@H](C)CC[C@]3(CCC(=O)[C@H]32)[C@@H](C)[C@@H]1O
MIC (Staphylococcus aureus [2]): 2 µg/mL (≈ 3.39 µM)

C=C[C@]1(C)C[C@@H](OC(=O)Cn2cc(-c3cccc(-n4cnc5c(N)ncnc54)c3)nn2)[C@]2(C)[C@H](C)CC[C@]3(CCC(=O)[C@H]32)[C@@H](C)[C@@H]1O
MIC (Staphylococcus aureus [2]): 0.06 µg/mL (≈ 0.0939 µM)

C=C[C@]1(C)C[C@@H](OC(=O)Cn2cc(-c3ccc(CN(CC)CC)cc3)nn2)[C@]2(C)[C@H](C)CC[C@]3(CCC(=O)[C@H]32)[C@@H](C)[C@@H]1O
MIC (Staphylococcus aureus [2]): 4 µg/mL (≈ 6.77 µM)

C=C[C@]1(C)C[C@@H](OC(=O)Cn2cc(-c3ccc(CO)cc3)nn2)[C@]2(C)[C@H](C)CC[C@]3(CCC(=O)[C@H]32)[C@@H](C)[C@@H]1O
MIC (Staphylococcus aureus [2]): 0.25 µg/mL (≈ 0.467 µM)

C=C[C@]1(C)C[C@@H](OC(=O)Cn2cc(-c3ccc(Cc4ccc(OC)cc4)cc3)nn2)[C@]2(C)[C@H](C)CC[C@]3(CCC(=O)[C@H]32)[C@@H](C)[C@@H]1O
MIC (Staphylococcus aureus [2]): 8 µg/mL (≈ 12.8 µM)
